Laboratory results published in ChEMBL document CHEMBL1136179, “Prolylisoxazoles: potent inhibitors of prolyloligopeptidase with antitrypanosomal activity” (Bioorg Med Chem Lett, 2003).
Values after ≈ are worked out from the molar mass of the structure shown. Each block holds one compound with its values, some of them ahead of it.

Experiments:
[1] = tested on: Trypanosoma brucei rhodesiense; test: Antiprotozoal activity against T. b. rhodesiense STIB900 was determined; type: functional; settings: read-out: ED50 (the source's name)
Method in brief: (§1)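 Trypanosoma brucei rhodesiense strain STIB900 was tested, with pentamidine as the reference drug.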

Trypanosoma cruzi [2] = test: Antiprotozoal activity against Trypanosoma cruzi Lac Z was determined; type: functional; settings: read-out: ED50 (the source's name)
Method in brief: (§2)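 Trypanosoma cruzi of the Lac Z strain was tested, with benznidazol as the reference drug.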

[3] = tested on: Trypanosoma brucei rhodesiense; test: Antiprotozoal activity against T. b. rhodesiense STIB900 at a dose of 30 ug/mL
KB [4] = test: Toxicity in T. b. rhodesiense STIB900 infected KB cells; type: functional; settings: Homo sapiens, read-out: ED50 (the source's name)
Method in brief: (§3)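 Cytotoxicity was measured on KB cells, with podophyllotoxin as the reference drug.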

KB [5] = test: Toxicity in Leishmania donovani L82 infected KB cells; type: functional; settings: Homo sapiens, read-out: ED50 (the source's name); method in brief: as §3
[6] = tested on: Trypanosoma brucei rhodesiense; test: Antiprotozoal activity against T. b. rhodesiense STIB900 at a dose of 3 ug/mL.; type: functional; method in brief: as §1
Trypanosoma cruzi [7] = test: Antiprotozoal activity against Trypanosoma cruzi Lac Z at a dose of 10 ug/mL.; type: functional; method in brief: as §2
KB [8] = test: Toxicity in Trypanosoma cruzi Lac Z infected KB cells; type: functional; settings: Homo sapiens, read-out: ED50 (the source's name); method in brief: as §3
Leishmania donovani [9] = test: Antiprotozoal activity against Leishmania donovani L82 at a dose of 30 ug/mL. Compound was toxic to host macrophages; type: functional
Method in brief: (§4)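 Leishmania donovani strain L82 was tested against test compounds, with pentostam as the reference drug.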

[10] = tested on: Trypanosoma brucei rhodesiense; test: Antiprotozoal activity against T. b. rhodesiense STIB900 at a dose of 10 ug/mL.; type: functional; method in brief: as §1
Trypanosoma cruzi [11] = test: Antiprotozoal activity against Trypanosoma cruzi Lac Z at a dose of 1 ug/mL.; type: functional; method in brief: as §2
[12] = tested on: Trypanosoma brucei rhodesiense; test: Antiprotozoal activity against T. b. rhodesiense STIB900 at a dose of 1 ug/mL.; type: functional; method in brief: as §1
Trypanosoma cruzi [13] = test: Antiprotozoal activity against Trypanosoma cruzi Lac Z at a dose of 3 ug/mL.; type: functional; method in brief: as §2
Leishmania donovani [14] = test: Antiprotozoal activity against Leishmania donovani L82 was determined; type: functional; settings: read-out: ED50 (the source's name); method in brief: as §4
Leishmania donovani [15] = test: Antiprotozoal activity against Leishmania donovani L82 at a dose of 3 ug/mL.; type: functional; method in brief: as §4
Trypanosoma cruzi [16] = test: Antiprotozoal activity against Trypanosoma cruzi Lac Z at a dose of 30 ug/mL. Compound was toxic to host macrophages; type: functional; method in brief: as §2
Leishmania donovani [17] = test: Antiprotozoal activity against Leishmania donovani L82 at a dose of 10 ug/mL.; type: functional; method in brief: as §4
Prolyl endopeptidase = biological target: T1, Prolyl endopeptidase (Homo sapiens, UniProt P48147); test: In vitro inhibitory activity determined against prolyl oligopeptidase (PO) in human; Moderately active
T1 sequence (P48147 whole entry): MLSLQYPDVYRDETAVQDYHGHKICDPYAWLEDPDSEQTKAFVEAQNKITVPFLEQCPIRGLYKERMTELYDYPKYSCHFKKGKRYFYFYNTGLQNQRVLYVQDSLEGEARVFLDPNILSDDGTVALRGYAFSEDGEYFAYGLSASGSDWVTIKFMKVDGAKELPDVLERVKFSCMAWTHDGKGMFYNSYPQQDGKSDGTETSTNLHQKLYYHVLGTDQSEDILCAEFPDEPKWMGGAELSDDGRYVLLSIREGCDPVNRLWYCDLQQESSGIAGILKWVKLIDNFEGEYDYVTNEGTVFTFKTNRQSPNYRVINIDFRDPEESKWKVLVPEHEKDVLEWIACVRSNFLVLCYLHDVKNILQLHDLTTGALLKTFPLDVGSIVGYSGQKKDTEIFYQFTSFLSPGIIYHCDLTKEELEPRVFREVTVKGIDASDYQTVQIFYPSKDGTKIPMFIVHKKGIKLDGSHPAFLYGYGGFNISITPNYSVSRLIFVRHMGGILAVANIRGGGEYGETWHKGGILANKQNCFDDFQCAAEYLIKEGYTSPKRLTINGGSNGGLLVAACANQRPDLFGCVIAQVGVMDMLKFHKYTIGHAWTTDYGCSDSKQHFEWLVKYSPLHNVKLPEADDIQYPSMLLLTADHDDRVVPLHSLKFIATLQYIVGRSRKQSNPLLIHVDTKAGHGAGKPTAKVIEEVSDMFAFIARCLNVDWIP

[18] = tested on: Trypanosoma brucei rhodesiense; test: Antiprotozoal activity against T. b. rhodesiense at a dose of 10 ug/mL.; type: functional; method in brief: as §1
KB [19] = test: Toxicity in Trypanosoma cruzi infected KB cells; type: functional; settings: Homo sapiens, read-out: ED50 (the source's name); method in brief: as §3
KB [20] = test: Toxicity in T. b. rhodesiense infected KB cells; type: functional; settings: Homo sapiens, read-out: ED50 (the source's name); method in brief: as §3
[21] = tested on: Trypanosoma brucei rhodesiense; test: Antiprotozoal activity against T. b. rhodesiense at a dose of 30 ug/mL
[22] = tested on: Trypanosoma brucei rhodesiense; test: Antiprotozoal activity against T. b. rhodesiense at a dose of 3 ug/mL.; type: functional; method in brief: as §1
[23] = tested on: Trypanosoma brucei rhodesiense; test: Antiprotozoal activity against T. b. rhodesiense at a dose of 1 ug/mL.; type: functional; method in brief: as §1
Leishmania donovani [24] = test: Antiprotozoal activity against Leishmania donovani was determined; settings: read-out: ED50
KB [25] = test: Toxicity in Leishmania donovani infected KB cells; type: functional; settings: Homo sapiens, read-out: ED50 (the source's name); method in brief: as §3
Trypanosoma cruzi [26] = test: Antiprotozoal activity against Trypanosoma cruzi at a dose of 3 ug/mL.; type: functional; method in brief: as §2
Trypanosoma cruzi [27] = test: Antiprotozoal activity against Trypanosoma cruzi at a dose of 1 ug/mL.; type: functional; method in brief: as §2
Leishmania donovani [28] = test: Antiprotozoal activity against Leishmania donovani at a dose of 10 ug/mL.; type: functional; method in brief: as §4
Leishmania donovani [29] = test: Antiprotozoal activity against Leishmania donovani at a dose of 3 ug/mL.; type: functional; method in brief: as §4
Leishmania donovani [30] = test: Antiprotozoal activity against Leishmania donovani at a dose of 30 ug/mL. Compound was toxic to host macrophages; type: functional; method in brief: as §4
[31] = tested on: Trypanosoma brucei rhodesiense; test: Antiprotozoal activity against T. b. rhodesiense was determined; type: functional; settings: read-out: ED50 (the source's name); method in brief: as §1
Trypanosoma cruzi [32] = test: Antiprotozoal activity against Trypanosoma cruzi was determined; type: functional; settings: read-out: ED50 (the source's name); method in brief: as §2
Trypanosoma cruzi [33] = test: Antiprotozoal activity against Trypanosoma cruzi at a dose of 30 ug/mL. Compound was toxic to host macrophages; type: functional; method in brief: as §2
Trypanosoma cruzi [34] = test: Antiprotozoal activity against Trypanosoma cruzi at a dose of 10 ug/mL.; type: functional; method in brief: as §2

EC50 [1]: 5.5 µg/mL (≈ 10.4 µM)
EC50 (Trypanosoma cruzi [2]): 4.7 µg/mL (≈ 8.87 µM)
EC50 (Leishmania donovani [14]): 13.1 µg/mL (≈ 24.7 µM)
Structure (SMILES): O=C(c1cc(COCc2ccccc2)on1)[C@@H]1CCCN1C(=O)[C@@H]1CCCN1C(=O)CCCc1ccccc1
inhibition at 30 µg/mL [3]: 99.9%
EC50 (KB [4]): > 300 µg/mL
EC50 (KB [5]): > 300 µg/mL
inhibition at 3 µg/mL [6]: 6.9%
inhibition at 10 µg/mL (Trypanosoma cruzi [7]): 69.4%
EC50 (KB [8]): > 300 µg/mL
inhibition at 30 µg/mL (Leishmania donovani [9]): 100%
inhibition at 10 µg/mL [10]: 95.5%
inhibition at 1 µg/mL (Trypanosoma cruzi [11]): 16%
inhibition at 1 µg/mL [12]: 0.9%
inhibition at 3 µg/mL (Trypanosoma cruzi [13]): 42.6%
inhibition at 3 µg/mL (Leishmania donovani [15]): 0%
inhibition at 30 µg/mL (Trypanosoma cruzi [16]): 86.7%
inhibition at 10 µg/mL (Leishmania donovani [17]): 6.9%

IC50 (Prolyl endopeptidase): > 1000 nM
Structure (SMILES): COC(=O)c1onc(C(=O)[C@@H]2CCCN2C(=O)[C@@H]2CCCN2C(=O)OCc2ccccc2)c1C(=O)OC

EC50 (Leishmania donovani [24]): 13.5 µg/mL (≈ 28.5 µM)
EC50 [31]: 2.2 µg/mL (≈ 4.65 µM)
EC50 (Trypanosoma cruzi [32]): 6.7 µg/mL (≈ 14.1 µM)
Structure (SMILES): O=C(c1cc(-c2ccccc2)on1)[C@@H]1CCCN1C(=O)[C@@H]1CCCN1C(=O)OCc1ccccc1
inhibition at 10 µg/mL [18]: 99.8%
EC50 (KB [19]): 23 µg/mL (≈ 48.6 µM)
EC50 (KB [20]): 23 µg/mL (≈ 48.6 µM)
inhibition at 30 µg/mL [21]: 99.9%
inhibition at 3 µg/mL [22]: 83.4%
inhibition at 1 µg/mL [23]: 7.7%
EC50 (KB [25]): 23 µg/mL (≈ 48.6 µM)
inhibition at 3 µg/mL (Trypanosoma cruzi [26]): 29%
inhibition at 1 µg/mL (Trypanosoma cruzi [27]): 10.8%
inhibition at 10 µg/mL (Leishmania donovani [28]): 1.8%
inhibition at 3 µg/mL (Leishmania donovani [29]): 0%
inhibition at 30 µg/mL (Leishmania donovani [30]): 100%
inhibition at 30 µg/mL (Trypanosoma cruzi [33]): 86.7%
inhibition at 10 µg/mL (Trypanosoma cruzi [34]): 59.9%
